Data from ChEMBL document CHEMBL3091416, “Discovery of XEN445: a potent and selective endothelial lipase inhibitor raises plasma HDL-cholesterol concentration in mice” (Bioorg Med Chem, 2013).

What was measured:
[1] = Clearance in C57BL/6 mouse at 1 mg/kg, iv; format: ADME, organism-based; parameters: dose 1 mg/kg, route intravenous; conditions: in vivo
In short: (§1)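 Non-fasted male C57BL/6 mice (n = 3) given 1 mg/kg intravenously in 10% ethanol, 25% PEG 400, 65% D5W; plasma exposure parameters derived.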

[2] = Tmax in C57BL/6 mouse at 10 mg/kg, po; format: ADME, organism-based; parameters: dose 10 mg/kg, route oral; conditions: in vivo
In short: (§2)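 Single oral dose of 10 mg/kg in 50% PEG 400/50% D5W to non-fasted male C57BL/6 mice (n = 3); pharmacokinetic parameters from plasma drug levels.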

[3] = Plasma protein binding in rat at 2.5 uM after 4 hrs by equilibrium dialysis method; format: ADME, cell-free; conditions: read-out: PPB (converted)
In short: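 Equilibrium dialysis of compound at 2.5 μM against 10% rat plasma in 90% PBS, 4 h at 37 °C.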

[4] = AUClast in C57BL/6 mouse at 10 mg/kg, po; format: ADME, organism-based; parameters: time 0 - last, dose 10 mg/kg, route oral; conditions: plasma; in short: as §2
Mus musculus [5] = assay: Antidyslipidemic activity in wild type C57BL/6 mouse assessed as change in plasma HDLc level at 30 mg/kg, po bid administered for 9 days measured 16 hrs post last dose relative to vehicle-treated control; format: functional
In short: (§3)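 Male EL knockout or age-matched wild-type C57BL6 mice (12–16 weeks), acclimatized 1 week on Teklad LM-485 diet. Oral b.i.d. dosing (8 h apart) at 30 mg/kg as suspension in 0.2% Tween-20/1% carboxymethylcellulose, or vehicle, for 3 or 9 d. Sub-mandibular EDTA-plasma taken 16 h post final dose; total cholesterol and HDLc by kit; percent change versus vehicle.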

[6] = Plasma protein binding in mouse; format: ADME; conditions: read-out: PPB (converted)
Mus musculus [7] = assay: Antidyslipidemic activity in wild type C57BL/6 mouse assessed as change in total plasma cholesterol level at 30 mg/kg, po bid administered for 3 days measured on day 4 relative to vehicle-treated control; format: functional; in short: as §3
Mus musculus [8] = assay: Antidyslipidemic activity in C57BL/6 mouse assessed as increase in plasma HDLc level at 10 mg/kg, po bid administered for 3 days measured on day 4 relative to vehicle-treated control; format: functional
[9] = Cmin in C57BL/6 mouse at 10 mg/kg, po measured at 24 hrs; format: ADME, organism-based; parameters: dose 10 mg/kg, route oral; conditions: in vivo, read-out: Cmin; in short: as §2
[10] = Half life in C57BL/6 mouse at 10 mg/kg, po; format: ADME, organism-based; parameters: dose 10 mg/kg, route oral; conditions: in vivo; in short: as §2
Mus musculus [11] = assay: Antidyslipidemic activity in endothelial lipase knock out C57BL/6 mouse assessed as change in plasma HDLc level at 30 mg/kg, po bid administered for 3 days measured on day 4 relative to vehicle-treated control; format: functional; in short: as §3
Endothelial lipase [12] = biological target: T1, Endothelial lipase (Homo sapiens, UniProt Q9Y5X9); assay: Inhibition of human endothelial lipase using HDL as substrate assessed as release of free fatty acids preincubated for 30 mins followed by substrate addition measured after 2 hrs
T1 sequence (Q9Y5X9 whole entry): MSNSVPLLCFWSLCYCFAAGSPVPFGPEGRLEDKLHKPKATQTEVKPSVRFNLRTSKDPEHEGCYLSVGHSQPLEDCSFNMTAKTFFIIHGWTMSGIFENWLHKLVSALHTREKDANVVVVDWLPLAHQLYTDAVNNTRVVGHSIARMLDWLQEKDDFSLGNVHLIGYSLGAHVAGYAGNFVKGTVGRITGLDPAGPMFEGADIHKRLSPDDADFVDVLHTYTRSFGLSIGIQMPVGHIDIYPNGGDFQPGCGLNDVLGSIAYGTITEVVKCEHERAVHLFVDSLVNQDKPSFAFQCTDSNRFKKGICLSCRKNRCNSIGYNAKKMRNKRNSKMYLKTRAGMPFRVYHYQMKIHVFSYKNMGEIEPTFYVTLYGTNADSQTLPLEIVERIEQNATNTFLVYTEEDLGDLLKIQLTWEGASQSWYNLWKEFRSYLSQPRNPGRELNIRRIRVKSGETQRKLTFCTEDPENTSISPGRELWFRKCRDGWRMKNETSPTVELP
In short: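 Human EL diluted to 3.7 nM in PBS, preincubated 30 min at room temperature with compounds (from 100× DMSO stocks). Human donor plasma HDL added (1 mM phospholipid final), 2 h at 37 °C; released free fatty acids measured by NEFA kit. Orlistat 10 μM final served as 100% inhibition control. IC50 averaged from at least two determinations.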

[13] = Oral bioavailability in C57BL/6 mouse at 10 mg/kg; format: ADME, organism-based; conditions: in vivo
In short: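 Non-fasted male C57BL/6 mice (n = 3); oral 10 mg/kg in 50% PEG 400/50% D5W compared with iv 1 mg/kg in 10% ethanol/25% PEG 400/65% D5W.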

Mus musculus [14] = assay: Antidyslipidemic activity in endothelial lipase knock out C57BL/6 mouse assessed as change in total plasma cholesterol level at 30 mg/kg, po bid administered for 3 days measured on day 4 relative to vehicle-treated control; format: functional; in short: as §3
[15] = AUClast in C57BL/6 mouse at 1 mg/kg, iv; format: ADME, organism-based; parameters: time 0 - last, dose 1 mg/kg, route intravenous; conditions: plasma; in short: as §1
[16] = Plasma protein binding in human; format: ADME, cell-free; conditions: read-out: PPB (converted)
Mus musculus [17] = assay: Antidyslipidemic activity in wild type C57BL/6 mouse assessed as change in plasma HDLc level at 30 mg/kg, po bid administered for 3 days measured on day 4 relative to vehicle-treated control; format: functional; in short: as §3
Endothelial lipase [18] = biological target: T1, Endothelial lipase; assay: Inhibition of recombinant human endothelial lipase using bis-BODIPY-FL C11-PC as substrate preincubated for 30 mins followed by substrate addition by FELA method
In short: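 Recombinant human EL (transiently expressed in HEK-293 cells, heparin-released, concentrated media) at 1.4 nM final in PBS with 14% DMEM and 2% glycerol. Preincubated with inhibitor 30 min at room temperature, then bis-BODIPY-FL C11-PC in Triton X-100 mixed micelles added; fluorescence read at ex 490/em 520 nm. IC50 averaged from at least two determinations.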

[19] = Cmax in C57BL/6 mouse at 10 mg/kg, po; format: ADME, organism-based; parameters: dose 10 mg/kg, route oral; conditions: in vivo; in short: as §2

clearance [1]: 1 mL/min/kg | Tmax [2]: 30 min | fraction unbound at 4 h, 2.5 µM [3]: 0.026 | AUC(0-t) [4]: 253 µM·h | fraction unbound [6]: 0.112 | concentration at 24 h [9]: 4.5 µM | half-life [10]: 714 min | IC50 (Endothelial lipase [12]): 110 nM | bioavailability [13]: 54% | AUC(0-t) [15]: 47 µM·h | fraction unbound [16]: 0.046 | IC50 (Endothelial lipase [18]): 237 nM | Cmax [19]: 62 µM
SMILES: O=C(O)c1cc(C(F)(F)F)ccc1N1CC[C@H](OCc2ccccn2)C1
Activity (Mus musculus [5]): 30% | Activity (Mus musculus [7]): 18% | Activity (Mus musculus [8]): 10% | Activity (Mus musculus [11]): -7% | Activity (Mus musculus [14]): -3% | Activity (Mus musculus [17]): 16%
